ERAP1 inh: ERAP1 (human) enzyme inhibition; Q9NZ08; recombinant ERAP1, Leu-AMC fluorescence, 60 min; inhibition, % at 10.7 µM; 0.15% of 340,000 active;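 active = mean replicate inhibition of at least 30%, or all replicates individually reaching that 30% level; inactive = mean below 30% and not every replicate reaching it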;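 note: 0% = neutral control wells and 100% = L-leucinethiol positive control wells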
E-sel inducer: induces E-selectin expression in human endothelial cells; HUVEC E-selectin immunofluorescence imaging; normalized: neutral wells 0, TNF-alpha wells 100; activation, % at 7.58 µM; 0.37% of 260,000 active; AID 686992;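 active = mean E-selectin-positive cell signal at least 10% of the positive control, reached in at least 60% of replicates, without over 20% cell loss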
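Assay system: HUVEC primary endothelial cells. Input: 3,000 HUVEC seeded per well. Doses: one compound dose added by pin transfer. Read-out basis: % PE-positive cells. Benchmarks: TNF-alpha high, DMSO low. Detection: immunofluorescence imaging. Buffer or medium: EGM-2, gelatin.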
PglD inh: inhibitors of Campylobacter jejuni PglD acetyltransferase. purified PglD enzyme, DTNB colorimetric CoA detection. inhibition, % at 12.5 µM. 0.098% of 360,000 active; in the data active = inhibition above about 16%, passing the limit was not always enough
SIRT5 block: inhibitors of human sirtuin-5 desuccinylase | Q9NXA8 | Purified SirT5, succinyl-peptide AMC, trypsin-coupled fluorescence | inhibition, % at 15 µM | 1.1% of 330,000 active; in the data active = inhibition above about 15%
Target sequence (Q9NXA8 whole entry, looked up): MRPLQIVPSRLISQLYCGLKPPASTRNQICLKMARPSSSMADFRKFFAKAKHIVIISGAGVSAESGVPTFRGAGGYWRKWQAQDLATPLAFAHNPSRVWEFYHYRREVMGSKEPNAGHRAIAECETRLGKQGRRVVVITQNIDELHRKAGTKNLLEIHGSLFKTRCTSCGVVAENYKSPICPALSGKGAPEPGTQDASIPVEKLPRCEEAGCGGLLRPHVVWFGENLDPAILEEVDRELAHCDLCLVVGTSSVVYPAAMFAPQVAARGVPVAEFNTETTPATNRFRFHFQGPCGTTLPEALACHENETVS
DENV2 CPE: DENV2-induced cell death inhibition. DENV2-infected cells, cytopathic effect rescue, plate reader. CPE inhibition, % at 9.99 µM. 1.7% of 350,000 active. AID 651640; in the data active = CPE inhibition above about 20%, passing the limit was not always enough; tested in BHK-21 cells;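 note: 0% = median of neutral control wells and 100% = median of positive control wells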
* = called active by the depositor; ? = inconclusive; / = no result given. This is a sample that favours compounds with a hit; in the whole collection about 2.5% have one here.

SMILES	ERAP1 inh	E-sel inducer	PglD inh	SIRT5 block	DENV2 CPE
C[C@H]1CN([C@@H](C)CO)C(=O)c2cc(NC(=O)NC3CCCCC3)ccc2O[C@H]1CN(C)CC1CCCCC1	2	/	-1	-2	-6
C[C@@H]1CN([C@@H](C)CO)S(=O)(=O)c2ccc(/C=C/c3ccccc3)cc2O[C@@H]1CN(C)C(=O)Nc1ccc(F)cc1	1	0	1	17*	5
Cc1ccc(N=C2NC(=O)/C(=C/c3cn(C)c4ccccc34)S2)cc1C	2	1	/	26*	-14
Cc1c(Cc2ccc3c(c2)OCO3)sc(NC(=O)c2ccccc2)c1C(N)=O	1	0	0	20*	0
C[C@@H]1CN([C@@H](C)CO)C(=O)CCCn2nncc2CO[C@H]1CN(C)C(=O)Nc1ccc(C(C)(C)C)cc1	3	0	-5	2	22*
COc1ccc(S(=O)(=O)N2CC[C@@H]3[C@@H](CO)Nc4ccc(-c5ccc(C#N)cc5)cc4[C@@H]32)cc1	-3	0	1	1	7
CCOc1ccc(CCN2C(=S)N([C@@H](CC(C)C)CN3CCCC3CN3C(=S)NC[C@@H]3Cc3ccc(O)cc3)C[C@@H]2Cc2ccccc2)cc1 (stereo partly drawn)	/	0	3	-3	-11
O=C(OCC(=O)N1CCCC1)c1cc(Br)ccc1Cl	-4	0	/	18*	/
COc1ccc(S(=O)(=O)N(C)C[C@@H]2OCCCC[C@H](C)Oc3ccc(NS(=O)(=O)c4ccc(F)cc4)cc3C(=O)N([C@@H](C)CO)C[C@H]2C)cc1	0	0	-3	17*	-6
O=C(Cc1ccc(Cl)cc1)N1CCC2(CC1)NCCc1[nH]cnc12	-1	/	-5	-2	0
COc1ccccc1/C=C/C=C1N=C(/C=C/c2ccc(Cl)cc2)OC/1=O	/	/	-6	/	/
O=C(N1CCC(n2nc(-c3ccccc3)oc2=O)CC1)C1(c2ccccc2)CC1	/	/	-4	/	/
O=C(CCN1CCCCC1)NCC[C@H]1CC[C@H](NC(=O)C2CCCC2)[C@H](CO)O1	8	1	3	-4	-5
CC(C)CNS(=O)(=O)c1ccc(S(=O)(=O)N2CCN(C3CCCC3)CC2)cc1	3	0	-4	1	-1
COc1ccc(NS(=O)(=O)c2cccc(C(=O)NNC(=O)CN3C(=O)NC(C)(C)C3=O)c2)cc1	0	0	/	-6	2
CC(=O)c1ccc(OCc2cc(C(=O)N3CCN(c4ccccc4)CC3C)no2)cc1 (stereo not drawn)	-3	/	3	-2	0
COc1ccc(CCN2CC(C(=O)NCCc3ncccc3C)CCC2=O)cc1 (stereo not drawn)	2	0	2	2	34*
COc1ccc(NC(=O)C2C(c3ccc4c(c3)OCO4)=Nc3ccccc3N2C(C)=O)cc1 (stereo not drawn)	1	0	/	0	27*
O=C1NC(Cc2ccccc2)c2nc3cc(F)ccc3c(=O)n2-c2cc3ccccc3cc21 (stereo not drawn)	/	0	2	-2	-1
O=C(NCC1CCCO1)C1CCN(C2CCN(Cc3ccco3)CC2)CC1 (stereo not drawn)	-5	/	2	0	/
COC(=O)[C@]1(C)CCC[C@@]2(C)C3CC[C@@]4(C)C[C@]3(CCC21)CC(=O)N4Cc1ccc(OC)cc1 (stereo partly drawn)	-1	0	-4	/	?
O=C(COc1ccccc1)NCC(=O)N/N=C/C=C/c1ccccc1	-1	-3	/	20*	-2
CC(C)(C)c1cc(OC(=O)C2CCCC2)ccc1O	-2	0	0	-3	11
COC(=O)c1ccc(-c2noc(CN3CCCC(CNC(C)=O)C3)n2)cc1 (stereo not drawn)	3	2	/	35*	1
CC(C)(NC(=O)c1ccccc1)c1nc2ccccc2s1	-3	0	3	/	109*
SMILES	ERAP1 inh	E-sel inducer	PglD inh	SIRT5 block	DENV2 CPE
C[C@@H]1CN([C@H](C)CO)C(=O)c2cccc(NS(C)(=O)=O)c2O[C@@H]1CN(C)CC1CCCCC1	1	0	-4	18*	16
CC(NC(=O)CN1CCCC1)c1ccccc1 (stereo not drawn)	1	/	0	/	24*
O=c1cc(O)c2sc3nc(-c4ccccc4)cc(C(F)(F)F)c3c2[nH]1	/	/	-1	/	/
COc1ccc(NC(=O)N(C)C[C@H]2Oc3ncc(C#CCN(C)C)cc3C(=O)N([C@@H](C)CO)C[C@@H]2C)cc1	-2	1	0	22*	/
CCC(=O)N(C)C[C@H]1Oc2cc(C3=CCCC3)ccc2S(=O)(=O)N([C@@H](C)CO)C[C@@H]1C	0	71*	7	6	-8
COc1cccc(NC(=O)N2CC(=O)N3[C@H](CO)[C@@H](c4ccc(C#CCC5CCCC5)cc4)[C@H]3C2)c1	-3	0	/	22*	2

Source: PubChem (Broad Institute)
